Consider 23 compounds from ChEMBL document CHEMBL3763110, “A potent and selective inhibitor targeting human and murine 12/15-LOX” (Bioorg Med Chem, 2016).

Each structure is given as a SMILES string.

Test [1] has as its target T1, Polyunsaturated fatty acid lipoxygenase ALOX15 (Homo sapiens, UniProt P16050).
T1 sequence (P16050 whole entry): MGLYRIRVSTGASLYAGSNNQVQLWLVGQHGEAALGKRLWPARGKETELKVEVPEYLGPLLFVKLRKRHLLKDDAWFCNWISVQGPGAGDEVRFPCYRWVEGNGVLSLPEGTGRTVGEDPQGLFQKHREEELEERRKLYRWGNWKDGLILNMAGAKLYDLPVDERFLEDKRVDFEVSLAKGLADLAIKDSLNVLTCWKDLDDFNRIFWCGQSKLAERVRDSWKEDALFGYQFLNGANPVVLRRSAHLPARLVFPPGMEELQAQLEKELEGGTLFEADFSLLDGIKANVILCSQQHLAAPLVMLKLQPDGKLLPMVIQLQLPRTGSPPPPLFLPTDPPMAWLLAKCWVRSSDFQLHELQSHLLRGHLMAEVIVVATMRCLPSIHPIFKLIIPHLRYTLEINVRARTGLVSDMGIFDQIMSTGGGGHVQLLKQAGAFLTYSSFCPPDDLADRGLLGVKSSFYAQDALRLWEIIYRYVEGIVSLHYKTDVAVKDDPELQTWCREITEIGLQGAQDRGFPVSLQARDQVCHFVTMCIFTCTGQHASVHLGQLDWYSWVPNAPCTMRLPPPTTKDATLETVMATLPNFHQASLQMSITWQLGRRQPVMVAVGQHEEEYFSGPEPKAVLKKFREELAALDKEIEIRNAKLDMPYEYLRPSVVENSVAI
The test can be described thus: Inhibition of N-terminal His6-tagged human 12/15-LOX using arachidonic acid as substrate by UV-visible spectrophotometric analysis.

In test [2] the target is T2, Polyunsaturated fatty acid lipoxygenase ALOX15 (Mus musculus) (UniProt P39654).
T2 sequence (whole entry): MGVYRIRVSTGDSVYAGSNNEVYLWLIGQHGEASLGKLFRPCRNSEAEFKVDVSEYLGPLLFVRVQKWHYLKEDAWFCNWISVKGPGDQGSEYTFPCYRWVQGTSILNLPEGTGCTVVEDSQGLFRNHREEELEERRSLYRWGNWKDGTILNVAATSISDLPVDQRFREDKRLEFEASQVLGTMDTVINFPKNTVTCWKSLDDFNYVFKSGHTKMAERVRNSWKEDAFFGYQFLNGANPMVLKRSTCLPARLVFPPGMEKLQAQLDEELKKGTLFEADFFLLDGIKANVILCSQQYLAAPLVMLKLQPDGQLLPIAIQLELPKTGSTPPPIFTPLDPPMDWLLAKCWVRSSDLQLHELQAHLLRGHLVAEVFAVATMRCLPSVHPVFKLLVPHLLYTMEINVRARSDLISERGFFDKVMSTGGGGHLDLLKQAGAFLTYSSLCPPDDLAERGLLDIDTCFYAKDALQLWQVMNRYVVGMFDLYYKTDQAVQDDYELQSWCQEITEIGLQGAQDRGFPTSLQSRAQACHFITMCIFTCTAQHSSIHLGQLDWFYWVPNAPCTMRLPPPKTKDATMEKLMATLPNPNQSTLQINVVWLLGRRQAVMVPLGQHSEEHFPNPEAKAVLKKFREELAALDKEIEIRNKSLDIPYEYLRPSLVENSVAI
In words: Inhibition of glutamate-induced 12/15-LOX-dependent cell death in mouse HT22 cells assessed as increase in cell survival at 5 uM by LDH release assay. In kind it is cell-based. As to conditions: HT-22. Put shortly:
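Mouse HT-22 neuronal cells grown in DMEM with 10% FBS and penicillin/streptomycin. Seeded at 1 × 10^4 cells/well and treated 18h later at ~50–70% confluence. Medium was replaced and 5 mM glutamate added with compound at 5, 10 or 20 μM, or DMSO control (max 0.1% final). LDH measured separately in cell extracts and media; % LDH released to medium calculated after background subtraction.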

Test [3] addresses T3, Polyunsaturated fatty acid lipoxygenase ALOX12 (Homo sapiens, UniProt P18054).
T3 sequence (P18054 whole entry): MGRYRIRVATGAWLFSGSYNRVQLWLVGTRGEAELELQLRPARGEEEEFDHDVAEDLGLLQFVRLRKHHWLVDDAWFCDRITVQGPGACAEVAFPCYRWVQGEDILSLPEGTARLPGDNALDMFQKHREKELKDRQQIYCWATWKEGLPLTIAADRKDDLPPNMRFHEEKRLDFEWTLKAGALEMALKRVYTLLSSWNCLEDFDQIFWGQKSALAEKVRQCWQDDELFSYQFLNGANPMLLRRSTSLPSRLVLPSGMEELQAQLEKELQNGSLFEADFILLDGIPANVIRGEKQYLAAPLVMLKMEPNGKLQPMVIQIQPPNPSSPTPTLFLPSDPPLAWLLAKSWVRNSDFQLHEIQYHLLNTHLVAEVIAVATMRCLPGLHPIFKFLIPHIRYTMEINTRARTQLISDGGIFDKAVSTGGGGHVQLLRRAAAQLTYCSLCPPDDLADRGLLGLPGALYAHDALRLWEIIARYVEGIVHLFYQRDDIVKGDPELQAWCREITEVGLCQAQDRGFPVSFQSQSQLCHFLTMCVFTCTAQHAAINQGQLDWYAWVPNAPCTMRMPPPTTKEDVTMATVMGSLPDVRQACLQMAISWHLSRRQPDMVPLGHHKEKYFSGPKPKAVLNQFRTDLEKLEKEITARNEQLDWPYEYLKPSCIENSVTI
In words: Inhibition of N-terminal His6-tagged human 12-LOX using arachidonic acid as substrate by UV-visible spectrophotometric analysis.

Test [4] addresses T4, Polyunsaturated fatty acid lipoxygenase ALOX15B (Homo sapiens, UniProt O15296).
T4 sequence (O15296 whole entry): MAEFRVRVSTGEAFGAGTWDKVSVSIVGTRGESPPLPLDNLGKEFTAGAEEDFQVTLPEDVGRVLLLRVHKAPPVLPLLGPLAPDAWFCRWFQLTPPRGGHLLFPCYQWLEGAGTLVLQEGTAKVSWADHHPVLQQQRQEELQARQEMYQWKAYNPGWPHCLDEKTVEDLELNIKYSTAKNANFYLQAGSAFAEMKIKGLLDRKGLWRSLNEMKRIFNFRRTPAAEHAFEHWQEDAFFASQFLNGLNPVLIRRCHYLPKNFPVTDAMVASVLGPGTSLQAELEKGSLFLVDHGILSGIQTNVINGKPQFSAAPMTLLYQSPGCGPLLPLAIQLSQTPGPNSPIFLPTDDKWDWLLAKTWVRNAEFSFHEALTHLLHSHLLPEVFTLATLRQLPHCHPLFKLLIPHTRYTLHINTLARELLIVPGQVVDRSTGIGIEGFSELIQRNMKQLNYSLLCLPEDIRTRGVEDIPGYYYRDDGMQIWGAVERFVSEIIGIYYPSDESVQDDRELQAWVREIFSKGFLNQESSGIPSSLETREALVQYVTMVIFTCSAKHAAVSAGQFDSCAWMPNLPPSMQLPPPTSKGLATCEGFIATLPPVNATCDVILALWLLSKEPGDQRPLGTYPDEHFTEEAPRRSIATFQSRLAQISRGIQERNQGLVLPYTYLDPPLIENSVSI
In words: Inhibition of N-terminal His6-tagged human 15-LOX-2 using arachidonic acid as substrate by UV-visible spectrophotometric analysis.

The target in test [5] is T5, Polyunsaturated fatty acid 5-lipoxygenase (Homo sapiens, UniProt P09917).
T5 sequence (P09917 whole entry): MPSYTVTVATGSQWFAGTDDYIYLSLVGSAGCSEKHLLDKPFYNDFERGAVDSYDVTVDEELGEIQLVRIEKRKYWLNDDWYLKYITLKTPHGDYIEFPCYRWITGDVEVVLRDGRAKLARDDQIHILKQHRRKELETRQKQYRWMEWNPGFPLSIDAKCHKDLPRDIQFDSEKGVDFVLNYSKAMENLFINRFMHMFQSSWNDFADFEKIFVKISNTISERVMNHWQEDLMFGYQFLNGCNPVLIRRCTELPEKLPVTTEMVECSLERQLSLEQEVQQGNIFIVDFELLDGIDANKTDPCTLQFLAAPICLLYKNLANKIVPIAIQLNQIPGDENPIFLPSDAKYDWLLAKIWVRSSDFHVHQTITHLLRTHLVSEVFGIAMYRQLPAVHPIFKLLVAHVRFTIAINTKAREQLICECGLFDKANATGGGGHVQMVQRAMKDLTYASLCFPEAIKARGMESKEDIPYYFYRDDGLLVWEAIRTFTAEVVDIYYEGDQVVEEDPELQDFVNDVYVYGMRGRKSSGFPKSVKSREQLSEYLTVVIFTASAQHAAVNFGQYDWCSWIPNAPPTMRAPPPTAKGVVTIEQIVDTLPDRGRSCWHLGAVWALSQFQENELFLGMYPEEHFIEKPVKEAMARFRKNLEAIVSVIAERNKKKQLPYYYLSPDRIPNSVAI
The test can be described thus: Inhibition of human 5-LOX using arachidonic acid as substrate by UV-visible spectrophotometric analysis.

Test [6] deals with T6, Prostaglandin G/H synthase 2 (Homo sapiens, UniProt P35354).
T6 sequence (P35354 whole entry): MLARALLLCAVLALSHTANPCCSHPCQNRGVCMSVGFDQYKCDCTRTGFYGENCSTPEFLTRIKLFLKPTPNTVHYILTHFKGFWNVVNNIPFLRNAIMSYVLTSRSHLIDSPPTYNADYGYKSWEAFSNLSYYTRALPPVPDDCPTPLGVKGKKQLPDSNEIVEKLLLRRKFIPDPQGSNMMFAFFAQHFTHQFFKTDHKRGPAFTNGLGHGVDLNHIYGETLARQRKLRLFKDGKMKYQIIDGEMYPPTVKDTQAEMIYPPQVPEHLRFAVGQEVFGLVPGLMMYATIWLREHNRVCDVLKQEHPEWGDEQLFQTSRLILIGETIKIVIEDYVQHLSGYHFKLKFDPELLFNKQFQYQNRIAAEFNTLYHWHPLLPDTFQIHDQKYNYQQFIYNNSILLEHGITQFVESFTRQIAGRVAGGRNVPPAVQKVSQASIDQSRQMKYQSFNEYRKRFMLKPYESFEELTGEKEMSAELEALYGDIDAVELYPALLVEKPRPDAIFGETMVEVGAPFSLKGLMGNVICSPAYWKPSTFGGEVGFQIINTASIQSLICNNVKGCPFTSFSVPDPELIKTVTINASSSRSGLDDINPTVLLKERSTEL
The test can be described thus: Inhibition of human COX-2 by UV-visible spectrophotometric analysis.

Test [7] deals with T7, Polyunsaturated fatty acid lipoxygenase ALOX15 (Homo sapiens) (UniProt P16050).
T7 sequence (whole entry): T1 sequence (P16050 whole entry)

In test [8] the target is T7, Polyunsaturated fatty acid lipoxygenase ALOX15 (Homo sapiens). This is another data set of the same source.

Consider `Oc1ccccc1-c1cc(-c2ccco2)[nH]n1`, for which half-maximal inhibition in test [1] (IC50) was put at 7 µM. Besides, the Survival in test [2] amounted to 34%.
The compound `Oc1ccc(Br)cc1-c1cc(-c2ccccc2)[nH]n1` had an IC50 in test [1] greater than 50 µM.
`Cc1ccc(-c2cc(-c3ccccc3C)[nH]n2)c(O)c1` showed an IC50 in test [1] of 10 µM. The Survival in test [2] was determined as 71%.
In test [1], `Cc1ccc(-c2cc(-c3ccc(C)cc3O)[nH]n2)cc1` registered an IC50 greater than 50 µM.
The compound `COc1ccc(O)c(-c2cc(-c3ccc(F)cc3)[nH]n2)c1` displayed an IC50 in test [1] of 11 µM. The Survival in test [2] is 78%.
In the case of `Cc1ccc(O)c(-c2cc(C(=O)NCc3ccccc3)[nH]n2)c1`, the half-inhibitory concentration (IC50) in test [1] was greater than 50 µM.
In test [1], `COc1ccc(-c2cc(-c3cc(OC)ccc3O)[nH]n2)cc1` came in with a half-inhibitory concentration (IC50) of 6 µM. Also, in test [2], the Survival worked out at 96%.
Regarding `Oc1ccc(Br)cc1-c1cc(-c2ccccc2Cl)[nH]n1`, the IC50 in test [1] is greater than 50 µM.
Regarding `COc1ccc(O)c(-c2cc(-c3ccccc3Cl)[nH]n2)c1`, the Survival in test [2] came to 83%.
`Oc1ccc(Cl)cc1-c1cc(-c2ccccc2Cl)[nH]n1` came in with a 50% inhibitory concentration (IC50) in test [1] greater than 50 µM.
In turn, `COc1ccc(O)c(-c2cc(-c3cccc(Br)c3)[nH]n2)c1` had an IC50 in test [1] of 7 µM. Further, the Survival in test [2] was 70%.
For the compound `Cc1ccccc1-c1cc(-c2ccccc2O)[nH]n1`, in test [2], the Survival was determined as 76%.
`Cc1ccccc1-c1cc(-c2ccccc2O)n[nH]1` returned an IC50 in test [1] of 7 µM.
Same read-out and setting: the result for `COc1ccc(O)c(-c2cc(-c3ccccc3Cl)n[nH]2)c1` reads 6.6 µM.
As for `Oc1ccccc1-c1cc[nH]n1`, in test [1], the half-inhibitory concentration (IC50) was greater than 50 µM.
`COc1ccc(-c2cc(-c3ccc(C)cc3)[nH]n2)c(O)c1`: in test [1], the half-inhibitory concentration (IC50) was greater than 50 µM.
Still for that read-out and setting: the result for `COc1ccc(C(=O)c2c[nH]nc2-c2cc(C)ccc2O)cc1` reads greater than 50 µM.
In the case of `Cc1ccc(O)c(-c2cc(-c3ccccc3C)[nH]n2)c1`, the 50% inhibitory concentration (IC50) in test [1] is 3.4 µM; in test [3] it was greater than 50 µM; in test [4], greater than 50 µM; in test [5], greater than 100 µM; in test [6] it was greater than 100 µM. Further, in test [2], the Survival worked out at 20%. In test [7], this compound yielded a Kic of 1 µM. Further, in test [8], the Kiuc was 6 µM.
In turn, `Oc1ccccc1-c1cc(-c2ccccc2Cl)[nH]n1` had a half-maximal inhibitory concentration (IC50) in test [1] of 4 µM.
In test [1], `c1ccc(-c2cc(-c3ccccc3)[nH]n2)cc1` showed a half-maximal inhibitory concentration (IC50) greater than 50 µM.
With `Cc1ccc(O)c(-c2cc(-c3cccc(Br)c3)[nH]n2)c1`, the concentration for half-maximal inhibition (IC50) in test [1] is 9.1 µM. In addition, the Survival in test [2] was found to be 18%.
`COc1ccc(-c2cc(-c3ccccc3O)[nH]n2)cc1` gave an IC50 in test [1] of 10 µM. Besides, the Survival in test [2] was found to be 7%.
For the compound `Cc1ccc(O)c(-c2cc(-c3cccc(F)c3)[nH]n2)c1`, the IC50 in test [1] came out at 10 µM. The Survival in test [2] amounted to 49%.
